tolC growth inh = growth inhibitors of E. coli BW25113 tolC mutant | actives 2.2% (n = 65,000) | growth inhibition, % at 10 µM (by protocol) | OD615;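 active = growth inhibition at or above a cutoff equal to the mean over every tested compound plus 3 SD, cut at about 60% in these data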;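 note: growth measured after 20 h incubation at 37 °C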
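Assay system: tolC-deleted E. coli BW25113. Medium: kanamycin-containing LB broth (50 µg/mL). Dosing: 10 µM final, single dose. Timing: bacterial growth with compound for 20 h at 37 °C. Detection: A615 absorbance measurement. Read-out basis: growth inhibition in percent.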
BAP1 inh = inhibitors of human BAP1 deubiquitinase. recombinant BAP1, Ub-AMC hydrolysis fluorescence kinetic; stronger effect = lower value. actives 0.48% (n = 72,000). calls only at 20 µM. AID 436;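 active = activity remaining at or below 50% of control, provided the compound also passes the data quality filters; inactive = the rest, including low values that fail the filters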;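 note: 100% = DMSO wells rate and 0% = substrate alone blank rate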
Target sequence (Q92560 whole entry, looked up): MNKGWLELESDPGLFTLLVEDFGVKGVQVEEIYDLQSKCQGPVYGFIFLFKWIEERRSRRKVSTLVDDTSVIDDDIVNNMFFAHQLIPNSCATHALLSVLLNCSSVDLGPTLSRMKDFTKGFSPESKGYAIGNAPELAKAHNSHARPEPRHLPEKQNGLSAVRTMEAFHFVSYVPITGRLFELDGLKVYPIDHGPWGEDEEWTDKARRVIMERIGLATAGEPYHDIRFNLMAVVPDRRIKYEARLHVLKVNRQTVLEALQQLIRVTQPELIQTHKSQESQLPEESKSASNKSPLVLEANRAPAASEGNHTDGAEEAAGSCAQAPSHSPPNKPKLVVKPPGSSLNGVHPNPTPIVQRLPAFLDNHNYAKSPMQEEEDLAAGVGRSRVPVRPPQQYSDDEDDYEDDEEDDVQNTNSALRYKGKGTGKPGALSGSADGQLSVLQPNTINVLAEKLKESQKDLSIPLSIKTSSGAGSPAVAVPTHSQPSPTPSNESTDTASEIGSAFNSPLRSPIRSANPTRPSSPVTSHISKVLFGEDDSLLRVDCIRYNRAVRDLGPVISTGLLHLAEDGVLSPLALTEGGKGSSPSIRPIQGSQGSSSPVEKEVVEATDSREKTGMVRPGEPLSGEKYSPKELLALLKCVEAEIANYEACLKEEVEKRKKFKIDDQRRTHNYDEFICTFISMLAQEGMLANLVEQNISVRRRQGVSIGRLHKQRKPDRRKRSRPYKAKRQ
TNAP act mid DEA = human TNAP activation, intermediate phosphate acceptor. purified TNAP, CDP-star luminescence, 100 mM DEA, 30 min; stronger effect = higher value; scale: 0 levamisole-inhibited, 1 vehicle-only enzyme. P05186. 64,000 tested, under 10 active. activation factor at 20 µM;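 active = activation factor of at least 2 at 20 µM, relative to controls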
E coli WT exp = E. coli BW25113 growth inhibition, expanded screen; OD600 absorbance; growth inhibition, % at 100 µM; actives 0.15% (n = 98,000);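 active = growth inhibition above about 50% at one test dose, limit read from the data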;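 note: growth measured after 20 h incubation at 37 °C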
WNV protease inh = WNV NS2B-NS3 proteinase inhibition. P06935. WNV NS2B-NS3 protease, fluorogenic substrate Ex360/Em465; stronger effect = lower value. z-score (no concentration beside the values). actives 0.18% (n = 65,000); in the data active = z-score below about -3
* marks the source's active call; other numbers are inactive results; i = inactive; . = no result shown; + = active, no number. The full list was thinned out, with hits kept by preference.

SMILES	tolC growth inh	BAP1 inh	TNAP act mid DEA	E coli WT exp	WNV protease inh
Cc1oc2nc(SCC(=O)NC3CCCCC3)nc(N)c2c1C	13.8	i	.	.	2.03
CCCC(=O)Nc1nnc(-c2ccc(Cl)s2)o1	5.3	i	1	10.0	-0.52
N#CC1=C(SCC(=O)NC23CC4CC(CC(C4)C2)C3)NC(=O)C(C#N)C12CCCCC2 (configuration not stated)	86.3*	.	0.9	-6.0	0.55
CC(C)N(Cc1nc(-c2ccc(Cl)cc2)no1)C(=O)c1cccs1	68.2*	i	0.9	-1.0	0.01
COc1ccc(S(=O)(=O)Nc2ccc(S(=O)(=O)N3CCCC3)cc2)cc1	.	.	.	0.0	.
CCOc1ccc(-n2nc3ccc(NC(=O)c4ccc(C)c([N+](=O)[O-])c4)cc3n2)cc1	.	i	.	.	.
Nc1c(S(=O)(=O)O)cc(Nc2ccc(Nc3nc(Cl)nc(Nc4ccc(S(=O)(=O)O)cc4)n3)c(S(=O)(=O)O)c2)c2c1C(=O)c1ccccc1C2=O	.	+	.	.	.
OCCNC1=NCCN1	10.2	i	0.9	1.0	-3.18*
N#C/C(=C(/O)CSc1ccccc1C(=O)O)c1nc2ccccc2s1	.	.	.	-5.0	.
Cc1cc(NC(=O)c2noc3c2CCCC3)nn1Cc1ccc(Cl)cc1	80.9*	i	0.9	6.0	-1.01
COc1ccc(N2CCN(C(=O)Cn3c(=O)[nH]c4ccsc4c3=O)CC2)cc1	1.8	.	0.9	-8.0	0.79
CCCCOC(=O)CSc1nnc(-c2ccc(Cl)cc2Cl)o1	73.4*	i	0.9	11.0	0.23
COc1ccccc1N1CCN(C(c2ccccc2Cl)c2nnnn2C(C)(C)C)CC1 (configuration not stated)	63.5*	i	0.9	-11.0	0.77
Clc1ccc(Oc2nc(Oc3ccc(Cl)cc3)nc(N3CCOCC3)n2)cc1	48.0	i	0.8	-16.0	-1.21
CCN(CC)CCNC(=O)c1cn(CC)c2ccc(S(=O)(=O)N(C)C)cc2c1=O	-3.0	i	1	4.0	2.3
CN(C)c1cc(NC(=O)CN2CCOCC2)c2ccccc2n1	-15.8	+	0.8	.	-0.62
Cc1cc(C(=O)O)c(NC(=O)c2ccccc2)s1	.	i	.	.	.
COc1ccc(-c2noc(CCC(=O)N(C)c3cccc(C)c3)n2)cc1	67.6*	i	1	-2.0	-1.06
Cc1cccc(/C=C2/S/C(=N/N=C3\CC4CCC3(C)C4(C)C)NC2=O)c1 (configuration not stated)	.	.	.	-7.0	.
O=C1c2[nH]nc(-c3ccccc3O)c2C(c2cccc(Cl)c2)N1CC1CCCO1 (configuration not stated)	88.0*	i	1.3	6.0	-0.38
CC1CN(Cc2nc3c(c(=O)n(C)c(=O)n3C)n2CCc2ccccc2)CC(C)O1 (configuration not stated)	.	i	0.9	.	0.4
CN1CCCN(C(=O)Cc2c(Cl)cccc2Cl)c2nc3ccccc3nc21	70.2*	i	1	-11.0	-0.52
Clc1ccc(C2=Nn3c(nnc3-c3n[nH]c4c3CCC4)SC2)cc1Cl	99.2*	i	1.1	11.0	-0.21
O=c1[nH]c(NCCCO)nc2c1C1(CCCC1)Cc1ccccc1-2	65.4*	i	1	20.0	0.06
O=c1c2cc(Br)ccc2nc(-c2cccc(C(F)(F)F)c2)n1O	.	.	.	63.0*	.
SMILES	tolC growth inh	BAP1 inh	TNAP act mid DEA	E coli WT exp	WNV protease inh
O=C(Nc1nnc(-c2ccc3c(c2)CCCC3)o1)c1ccccc1	.	.	.	25.0	.
COc1ccc(C2CC(c3cccc(C)c3)n3ncnc3N2)cc1 (configuration not stated)	19.6	i	0.9	-4.0	-4.09*
CC(C)(C)c1ccc(Cn2nnc3c(=O)[nH]c(C4CCCN(C(=O)Cc5cccs5)C4)nc32)cc1 (configuration not stated)	87.7*	i	0.9	-4.0	-0.97
O=C(COc1ccc(Cl)cc1)Nc1nc(-c2cccs2)cs1	69.2*	i	0.9	-10.0	-0.39
Cc1nn(Cc2ccc(C(=O)Nc3nc4c(C)cccc4s3)o2)c(C)c1Br	.	.	.	-10.0	.
CCCCSC1=C(C#N)C(c2ccccc2C)C(C(=O)OCC)C(=O)N1 (configuration not stated)	71.4*	i	0.9	-7.0	0.22
Cc1nc(SCc2c(F)cccc2Cl)c2c(=O)n(C)c(=O)n(C)c2n1	40.2	i	1	1.0	1.91
CCCc1nc2sc3ccccc3c(=O)c2c(=O)n1Cc1ccco1	69.8*	i	0.8	10.0	0.94
COc1ccccc1-c1nnc(NC(=O)c2ccccc2F)o1	0.9	i	0.9	7.0	0.49
COc1ccc2nc(N3CCC(C)CC3)c(C#N)cc2c1	96.7*	i	0.9	5.0	-0.43
